Experimental data from ChEMBL document CHEMBL2375259, “Arylpiperazines as fatty acid transport protein 1 (FATP1) inhibitors with improved potency and pharmacokinetic properties” (Bioorg Med Chem Lett, 2013).
Converted amounts (≈) assume the structure as drawn. The source made the active and inactive calls. No cut-off for these calls is given here.

Experiments:
[1] = biological target: Long-chain fatty acid transport protein 1 (Homo sapiens, UniProt Q6PCB7); assay: Inhibition of human FLAG-tagged FATP1-mediated [1-14C] oleic acid conversion to [1-14C] oleoyl-CoA after 20 mins by scintillation counting analysis
Long-chain fatty acid transport protein 1 (Homo sapiens, UniProt Q6PCB7), sequence (Q6PCB7 whole entry): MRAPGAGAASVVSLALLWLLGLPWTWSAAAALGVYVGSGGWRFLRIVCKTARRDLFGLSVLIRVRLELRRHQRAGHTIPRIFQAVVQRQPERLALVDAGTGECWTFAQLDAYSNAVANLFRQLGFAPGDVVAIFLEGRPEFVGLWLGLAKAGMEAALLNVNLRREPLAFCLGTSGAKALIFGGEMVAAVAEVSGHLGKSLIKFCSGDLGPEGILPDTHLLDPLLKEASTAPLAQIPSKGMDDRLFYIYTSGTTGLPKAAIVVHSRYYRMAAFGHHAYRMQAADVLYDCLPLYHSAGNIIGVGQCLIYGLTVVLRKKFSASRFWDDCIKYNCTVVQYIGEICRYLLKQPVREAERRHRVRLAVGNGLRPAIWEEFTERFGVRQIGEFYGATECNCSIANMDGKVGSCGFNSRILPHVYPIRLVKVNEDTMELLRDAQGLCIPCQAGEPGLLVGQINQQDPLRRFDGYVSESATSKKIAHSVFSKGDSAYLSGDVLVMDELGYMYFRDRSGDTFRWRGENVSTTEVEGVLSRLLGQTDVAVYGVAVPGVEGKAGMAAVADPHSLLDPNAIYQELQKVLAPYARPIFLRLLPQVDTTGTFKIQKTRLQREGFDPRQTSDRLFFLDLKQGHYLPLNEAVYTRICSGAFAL
Summary of the method: (§1)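 Purified FLAG-tagged human or mouse FATP1 run in a cell-free acyl-CoA synthetase assay. Protein incubated with 10 µM [1-14C]oleic acid, 0.5 mM ATP, 0.5 mM CoA, 5 mM MgCl2, 30 mM NaCl, 0.05% Triton X-100 and 2 mM DTT in 100 mM Tris-HCl pH 7.4 for 20 min at 37 °C. Free oleate removed by heptane washes. Aqueous-phase radioactivity counted by scintillation. FLAG-luciferase background subtracted. IC50 is the mean of n ≥ 2.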

[2] = 1-Octanol-phosphate buffered saline distribution coefficient, log D of the compound at pH 7.4; assay type: physicochemical
Summary of the method: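 logD measured by partitioning between 1-octanol and phosphate-buffered saline, pH 7.4.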

[3] = biological target: Long-chain fatty acid transport protein 1 (Mus musculus, UniProt Q60714); assay: Inhibition of mouse FLAG-tagged FATP1-mediated [1-14C] oleic acid conversion to [1-14C] oleoyl-CoA after 20 mins by scintillation counting analysis; summary of the method: as §1
Long-chain fatty acid transport protein 1 (Mus musculus, UniProt Q60714), sequence (Q60714 whole entry): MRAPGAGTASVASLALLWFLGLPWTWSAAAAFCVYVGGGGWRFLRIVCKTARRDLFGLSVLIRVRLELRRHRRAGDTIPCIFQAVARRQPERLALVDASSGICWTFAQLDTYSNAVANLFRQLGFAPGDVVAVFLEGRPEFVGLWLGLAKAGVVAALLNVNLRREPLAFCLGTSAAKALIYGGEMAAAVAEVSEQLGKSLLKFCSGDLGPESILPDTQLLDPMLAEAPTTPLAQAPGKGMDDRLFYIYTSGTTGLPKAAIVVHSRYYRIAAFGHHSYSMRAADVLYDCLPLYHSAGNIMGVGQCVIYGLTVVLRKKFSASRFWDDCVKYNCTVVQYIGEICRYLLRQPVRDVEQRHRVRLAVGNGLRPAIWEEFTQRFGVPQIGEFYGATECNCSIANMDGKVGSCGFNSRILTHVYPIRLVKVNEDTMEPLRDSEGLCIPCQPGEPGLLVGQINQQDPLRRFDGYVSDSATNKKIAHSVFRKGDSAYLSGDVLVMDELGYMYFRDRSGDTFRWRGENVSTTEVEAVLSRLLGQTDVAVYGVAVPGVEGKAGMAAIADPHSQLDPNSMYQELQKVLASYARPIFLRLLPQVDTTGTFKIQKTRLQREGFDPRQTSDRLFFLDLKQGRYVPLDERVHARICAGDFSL

[4] = Metabolic stability in mouse liver microsomes assessed as compound remaining after 0.5 hr; assay type: ADME, Microsome; conditions: read-out: Stability
Summary of the method: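 Test compound incubated 0.5 h with mouse liver microsomes. Result given as percent of parent remaining.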

[5] = Solubility in Japanese Pharmacopoeia first fluid; assay type: physicochemical; conditions: pH 1.2
[6] = test system: Mus musculus; assay: Free Cmax in mouse at 10 mg/kg, po; assay type: ADME, organism-based; set-up: dose 10 mg/kg, route oral; conditions: in vivo
Summary of the method: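 Free Cmax calculated as plasma unbound fraction (%) multiplied against the […], from mice given 10 mg/kg orally in DMA/PG/(20% HPβCD/saline) 10/10/80, n = 3.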

[7] = Fraction unbound in mouse plasma at 10 mg/kg, po; assay type: ADME, organism-based; set-up: dose 10 mg/kg, route oral
Summary of the method: (§2)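 Unbound fraction (%) measured in mouse plasma.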

[8] = test system: Mus musculus; assay: In vivo inhibition of FATP1 in high-fat diet fed mouse assessed as decrease in triglyceride content in white gastrocnemius muscle at 3 to 30 mg/kg, po after 4 weeks; assay type: functional, organism-based
Summary of the method: (§3)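 Mice kept on a high-fat diet for 4 weeks and given the compound orally at 3/10/30, 10/30/100 or 1/10/100 mg/kg. The 1–100 mg/kg series was run for 3 weeks. Triglyceride content measured in liver, white gastrocnemius and soleus, compared against HFD vehicle controls, P < 0.05.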

[9] = Tmax in mouse at 10 mg/kg, po; assay type: ADME, organism-based; set-up: dose 10 mg/kg, route oral; conditions: in vivo
Summary of the method: (§4)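 Single 10 mg/kg oral dose to mice in DMA/PG/(20% HPβCD in saline) 10/10/80. Values are the mean of three mice.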

[10] = AUC in mouse at 10 mg/kg, po; assay type: ADME, organism-based; set-up: dose 10 mg/kg, route oral; conditions: plasma; summary of the method: as §4
[11] = Solubility in Japanese Pharmacopoeia second fluid; assay type: physicochemical; conditions: pH 6.8
[12] = test system: Mus musculus; assay: In vivo inhibition of FATP1 in high-fat diet fed mouse assessed as decrease in triglyceride content in liver at 3 to 30 mg/kg, po after 4 weeks; assay type: functional, organism-based; summary of the method: as §3
[13] = Cmax in mouse at 10 mg/kg, po; assay type: ADME, organism-based; set-up: dose 10 mg/kg, route oral; conditions: in vivo; summary of the method: as §4
[14] = Clearance in mouse at 1 mg/kg, iv; assay type: ADME, organism-based; set-up: dose 1 mg/kg, route intravenous; conditions: in vivo
Summary of the method: (§5)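 Single 1 mg/kg intravenous dose to mice in DMA/PG/(20% HPβCD in saline) 10/10/80. Values are the mean of two mice.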

[15] = Ratio of drug uptake in soleus muscle to plasma in mouse at 10 mg/kg, po after 1 week of repeated compound administration; assay type: ADME, organism-based; set-up: dose 10 mg/kg, route oral
Summary of the method: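 Mice received repeated oral dosing at 10 mg/kg for 1 week. Soleus and plasma concentrations measured 3 h after dosing. Kp taken as the soleus-to-plasma ratio.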

[16] = Oral bioavailability in mouse at 10 mg/kg; assay type: ADME, organism-based; conditions: in vivo
[17] = Volume of distribution in mouse at 1 mg/kg, iv; assay type: ADME, organism-based; set-up: dose 1 mg/kg, route intravenous; conditions: in vivo; summary of the method: as §5
[18] = test system: Mus musculus; assay: In vivo inhibition of FATP1 in high-fat diet fed mouse assessed as decrease in triglyceride content in soleus muscle at 3 to 30 mg/kg, po after 4 weeks; assay type: functional, organism-based; summary of the method: as §3
[19] = test system: Mus musculus; assay: In vivo inhibition of FATP1 in high-fat diet fed mouse assessed as decrease in triglyceride content in white gastrocnemius muscle at 10 to 100 mg/kg, po after 4 weeks; assay type: functional, organism-based; summary of the method: as §3
[20] = test system: Mus musculus; assay: In vivo inhibition of FATP1 in high-fat diet fed mouse assessed as decrease in triglyceride content in liver at 10 to 100 mg/kg, po after 4 weeks; assay type: functional, organism-based; summary of the method: as §3
[21] = test system: Mus musculus; assay: In vivo inhibition of FATP1 in high-fat diet fed mouse assessed as decrease in triglyceride content in soleus muscle at 10 to 100 mg/kg, po after 4 weeks; assay type: functional, organism-based; summary of the method: as §3
[22] = Plasma protein binding in mouse at 10 mg/kg, po; assay type: ADME, organism-based; set-up: dose 10 mg/kg, route oral; conditions: read-out: PPB (converted); summary of the method: as §2
[23] = Volume of distribution in mouse at 5 mg/kg, iv; assay type: ADME, organism-based; set-up: dose 5 mg/kg, route intravenous; conditions: in vivo
[24] = Clearance in mouse at 5 mg/kg, iv; assay type: ADME, organism-based; set-up: dose 5 mg/kg, route intravenous; conditions: in vivo
[25] = test system: Mus musculus; assay: In vivo inhibition of FATP1 in high-fat diet fed mouse assessed as decrease in triglyceride content in white gastrocnemius muscle at 1 to 100 mg/kg, po after 3 weeks
[26] = test system: Mus musculus; assay: In vivo inhibition of FATP1 in high-fat diet fed mouse assessed as decrease in triglyceride content in soleus muscle at 1 to 100 mg/kg, po after 3 weeks
[27] = test system: Mus musculus; assay: In vivo inhibition of FATP1 in high-fat diet fed mouse assessed as decrease in triglyceride content in liver at 1 to 100 mg/kg, po after 3 weeks

Row | SMILES | IC50 [1] [nM] | logD [2] | IC50 [3] [nM] | remaining at 0.5 h [4] [%] | other results
1 | O=C(CN1CCN(c2ccc(F)cn2)CC1)c1coc2ccccc12 | 470 | 3.9 | 1900 | 76 | –
2 | O=C(CN1CCN(c2ccc(F)cc2)CC1)Nc1nc2c(o1)CCCC2 | 180 | 3 | 5400 | 53 | –
3 | O=C(CN1CCN(c2ncccn2)CC1)Nc1nc2c(s1)CCCC2 | > 1000 | 3.7 | > 10000 | – | –
4 | O=C(CN1CCN(c2ccc(F)cn2)CC1)c1ncc2ccccn12 | > 1000 | – | > 10000 | – | –
5 | Cc1nc2ccccn2c1C(=O)CN1CCN(c2ccc(F)cn2)CC1 | 430 | 2.8 | 390 | 52 | solubility [5]: > 700 µg/mL; fCmax [6]: 0.61 µg/mL; fraction unbound [7]: 0.275; inhibition [8]: inactive; Tmax [9]: 19.8 min; AUC [10]: 5500 ng·h/mL; solubility [11]: 350 µg/mL (≈ 990 µM); inhibition [12]: inactive; Cmax [13]: 2200 ng/mL; clearance [14]: 6.4 mL/min/kg; Kp at 168 h [15]: 1.1; bioavailability [16]: 21%; Vd [17]: 0.2 L/kg; inhibition [18]: inactive
6 | O=C(CN1CCN(c2ccc(F)cc2)CC1)Nc1nc2c(s1)CCC2 | 490 | 4 | > 10000 | – | –
7 | O=C(CN1CCN(c2cccc(F)c2)CC1)Nc1nc2c(s1)CCCC2 | > 1000 | – | > 10000 | – | –
8 | O=C(CN1CCN(c2ccc(F)cc2)CC1)Nc1nc2c(s1)CCCC2 | 77 | 4.5 | 4000 | 42 | –
9 | Cc1nc2n(c1C(=O)CN1CCN(c3ccc(F)cn3)CC1)CCCC2 | 190 | 2.5 | 400 | 55 | –
10 | O=C(CN1CCN(C(=O)c2ccccc2)CC1)Nc1nc2c(s1)CCCC2 | > 1000 | 2.1 | > 10000 | – | –
11 | O=C(CN1CCN(c2ccc(F)cc2)CC1)Nc1nc2c(s1)CCCCC2 | 120 | 5 | 2000 | – | –
12 | O=C(CN1CCN(c2ccc(F)cn2)CC1)c1c[nH]c2ccccc12 | > 1000 | – | > 10000 | – | –
13 | O=C(CN1CCN(c2ccccc2)CC1)Nc1nc2c(s1)CCCC2 | 280 | 4.3 | 9000 | – | –
14 | O=C(CN1CCN(c2ccccn2)CC1)Nc1nc2c(s1)CCCC2 | 200 | 3.9 | 4900 | – | –
15 | Cc1nc2ccccn2c1C(=O)CN1CCN(c2ccccc2)CC1 | 3000 | – | – | – | –
16 | O=C(CN1CCN(c2ccc(F)cn2)CC1)c1n[nH]c2ccccc12 | > 1000 | 2.8 | > 10000 | – | –

Row | SMILES | IC50 [1] [nM] | logD [2] | IC50 [3] [nM] | remaining at 0.5 h [4] [%] | other results
17 | CN(C(=O)CN1CCN(c2ccc(F)cn2)CC1)c1nc2c(s1)CCCC2 | 41 | 3.9 | 620 | 65 | –
18 | O=C(CN1CCN(c2nccs2)CC1)Nc1nc2c(s1)CCCC2 | 520 | 3.8 | 7900 | – | –
19 | CC1CCc2sc(NC(=O)CN3CCN(c4ccc(F)cc4)CC3)nc2C1 (stereo unspecified) | 26 | 5.1 | 5100 | 30 | inhibition [19]: inactive; solubility [5]: 540 µg/mL (≈ 1390 µM); fCmax [6]: 0.0077 µg/mL; inhibition [20]: inactive; fraction unbound [7]: 0.0043; inhibition [21]: inactive; fraction unbound [22]: 0.0043; Tmax [9]: 15 min; AUC [10]: 2300 ng·h/mL; solubility [11]: 0.7 µg/mL (≈ 1.8 µM); Vd [23]: 1.5 L/kg; Cmax [13]: 1800 ng/mL; Kp at 168 h [15]: 0.33; clearance [24]: 46 mL/min/kg; bioavailability [16]: 62%
20 | O=C(CN1CCN(c2ccc(F)cc2)CC1)Nc1nc2ccccc2s1 | 490 | 4.4 | > 10000 | – | –
21 | Cc1nc(NC(=O)CN2CCN(c3ccc(F)cc3)CC2)sc1C | 430 | 3.7 | 1700 | 56 | –
22 | O=C(CN1CCN(C2CCCCC2)CC1)Nc1nc2c(s1)CCCC2 | > 1000 | 3 | > 10000 | – | –
23 | O=C(CN1CCN(c2ccc(F)cn2)CC1)c1cnc2n1CCCC2 | 100 | 2.1 | 160 | 86 | –
24 | O=C(CN1CCN(c2ccc(F)cn2)CC1)c1cnc2ccccn12 | 130 | 2.5 | 290 | 98 | –
25 | O=C(CN1CCN(c2ccc(F)cn2)CC1)Nc1nc2c(o1)CCCC2 | 100 | 2.7 | 1700 | 63 | –
26 | O=C(CN1CCN(c2ccncc2)CC1)Nc1nc2c(s1)CCCC2 | > 1000 | 2 | > 10000 | – | –
27 | CCN(C(=O)CN1CCN(c2ccc(F)cn2)CC1)c1nc2c(s1)CCCC2 | 780 | – | > 10000 | – | –
28 | O=C(CN1CCN(c2cccnc2)CC1)Nc1nc2c(s1)CCCC2 | > 1000 | 3.3 | > 10000 | – | –
29 | O=C(CN1CCN(c2ccc(F)cn2)CC1)Nc1nc2c(s1)CCCC2 | 46 | 4.1 | 600 | 63 | solubility [5]: 700 µg/mL (≈ 1860 µM); fCmax [6]: 0.0083 µg/mL; fraction unbound [7]: 0.0015; Tmax [9]: 19.8 min; AUC [10]: 36000 ng·h/mL; solubility [11]: 2.4 µg/mL (≈ 6.39 µM); Cmax [13]: 5500 ng/mL; inhibition [25]: inactive; inhibition [26]: inactive; clearance [14]: 5 mL/min/kg; Kp at 168 h [15]: 0.03; inhibition [27]: inactive; bioavailability [16]: 100%; Vd [17]: 0.57 L/kg
30 | O=C(CN1CCN(c2ccc(F)cn2)CC1)c1cnn2ccccc12 | 330 | 2.5 | 1100 | 84 | –
31 | Cc1ccc(N2CCN(CC(=O)Nc3nc4c(s3)CCCC4)CC2)cc1 | 250 | 4.8 | > 10000 | – | –
32 | O=C(CN1CCN(c2ccc(F)cc2)CC1)Nc1nccs1 | > 1000 | 2.8 | > 10000 | – | –
